Experimental data collected from several papers.
Protocols differ between the studies behind these lines.
Target: 5-hydroxytryptamine receptor 1A (HTR1A, Homo sapiens, UniProt P08908)
Sequence (P08908 1-422, as in one of the studies): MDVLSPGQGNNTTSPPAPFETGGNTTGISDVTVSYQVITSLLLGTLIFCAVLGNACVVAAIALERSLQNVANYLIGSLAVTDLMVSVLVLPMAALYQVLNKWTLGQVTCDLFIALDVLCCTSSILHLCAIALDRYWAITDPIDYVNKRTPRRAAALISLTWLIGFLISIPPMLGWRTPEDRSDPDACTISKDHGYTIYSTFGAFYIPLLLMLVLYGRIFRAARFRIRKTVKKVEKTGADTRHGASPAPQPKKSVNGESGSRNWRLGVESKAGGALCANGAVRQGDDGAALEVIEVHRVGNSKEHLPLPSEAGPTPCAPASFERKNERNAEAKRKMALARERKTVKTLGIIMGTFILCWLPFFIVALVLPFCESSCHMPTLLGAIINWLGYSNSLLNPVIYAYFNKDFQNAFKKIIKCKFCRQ

SMILES | effect on | action | method | cells | concentration | measurement | result
CNC(=O)Nc1ccc2c(c1)[C@]1(CC2)OC(=O)N(CC(=O)N(Cc2ccc(F)cc2)[C@@H](C)C(F)(F)F)C1=O | ligand displacement |  |  |  | 10 µM | inhibition | 4.17%
CC(C)N1CCC[C@H]1CNC(=O)c1cn(C2CCCC2)c(=O)c2c1c1ccccc1n2C | ligand displacement |  | radioligand |  | 10 µM | inhibition | 3%
COCc1c(-c2cc3cc(C)cc(OC)c3s2)c2c(N)ncnn2c1CN1CCNC(=O)C1 | ligand displacement |  | radioligand |  | 10 µM | inhibition | 8%
COCCc1ccc(-c2c(C)nc3c(N4CCOCC4)ccnn23)cn1 | ligand displacement |  |  |  | 10 µM | inhibition | 22.9%
Clc1ccc2c(C3CCN(CCc4c[nH]c5ccccc45)CC3)c[nH]c2c1 | ligand displacement |  | radioligand |  | 10 µM | inhibition | 99%
CCNCCc1c[nH]c2ccc(OC)cc12 | calcium signal | agonist |  |  |  | Emax | ~70%
CN(C)C(=O)N[C@H]1CC[C@H](CCN2CCN(c3cccc(Cl)c3Cl)CC2)CC1 | cAMP | agonist | TR-FRET | CHO |  | Emax | 95%
CCN(CC)CCCC[C@H](NC(=O)[C@H](CC(C)C)NC(=O)[C@H](C)NC(=O)[C@H](Cc1ccccc1)NC(=O)c1ccc(C(C)(C)C)cc1)C(=O)N[C@@H](CO)C(=O)OC | ligand displacement |  | radioligand |  | 10 µM | remaining binding | 81.3%
